How the values were obtained:
HL-60 = assay: Compound was tested for the inhibition of human HL60 Leukemia; type: functional, cell-based
Method in brief: (§1)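 Human leukemia and solid tumor cells in culture were exposed to compound for 48 h. Viability was scored by trypan blue dye exclusion. IC50 (50% inhibition) was estimated from response curves of three separate experiments.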

Glioblastoma cell line = assay: Compound was tested for the inhibition of glioblastoma; type: functional, cell-based; conditions: Homo sapiens; method in brief: as §1
[1] = system: Small cell lung cancer cell line; assay: Compound was tested for the inhibition of small cell lung cancer; type: functional, cell-based; conditions: Homo sapiens; method in brief: as §1
NSCLC = assay: Compound was tested for the inhibition of non- small cell lung cancer; type: functional, cell-based; conditions: Homo sapiens; method in brief: as §1
CML/BC = assay: Compound was tested for the inhibition of CML/BC(chronic myeloid leukemia, blast crisis); type: functional, cell-based; conditions: Homo sapiens; method in brief: as §1
AMML = assay: Compound was tested for the inhibition of AMML (acute myelomonocytic leukemia); type: functional, cell-based; conditions: Homo sapiens; method in brief: as §1
P388 [2] = assay: Antitumor activity was determined against the ip implanted P388 leukemia in mice by change in […] at 60 mg/kg (1-5qd treatment schedule) dosage; type: functional, Mus musculus; conditions: route intraperitoneal
Method in brief: (§2)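 P388 leukemia, 1×10^6 cells implanted ip on day 0 into DBA/2J mice, groups of 6 (wt 23-33 g). Dosing ip started 24 h post-inoculation, vehicle 0.9% NaCl containing 0.5% Tween-80. Animals were observed daily until death or 45 days. Outputs were weight change, median survival T/C from survivors per NCI protocols, and %ILS = (T/C − 1) × 100.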

P388 [3] = assay: Antitumor activity against the ip implanted P388 leukemia in mice expressed as optimal dose (1 qd treatment schedule) required to produce greatest increase in life span was determined; type: functional, Mus musculus
Method in brief: (§3)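 P388 leukemia: 1 × 10^6 cells were given ip on day 0 to DBA/2J mice, groups of 6 (23-33 g). Treatment was ip from 24 h after inoculation, vehicle 0.9% NaCl with 0.5% Tween-80. Mice were observed daily until death or 45 days. Median survival T/C was calculated from survivors per NCI protocols, and ILS = (T/C − 1) × 100. Active range means doses giving ILS ≥25%; optimal dose means greatest ILS.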

P388 [4] = assay: Antitumor activity against ip implanted P388 leukemia in mice expressed as active dose range (1-5qd treatment schedule) required to produce increase in life span by >25% was determined; Range is 40-80; type: functional, Mus musculus; method in brief: as §3
P388 [5] = assay: Antitumor activity was determined against the ip implanted P388 leukemia in mice by percent median survival rate (treated/control) at 300 mg/kg (1 qd treatment schedule) dosage; >45.0/11.0; type: functional, Mus musculus; conditions: route intraperitoneal
P388 [6] = assay: Antitumor activity was determined against the ip implanted P388 leukemia in mice by percent increase in life span at 300 mg/kg (1 qd treatment schedule) dosage; type: functional, Mus musculus; conditions: route intraperitoneal
Method in brief: (§4)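 DBA/2J mice, 23-33 g, in groups of 6, were inoculated ip with 1×10^6 P388 cells on day 0. Dosing was ip from 24 h on the stated schedules, in 0.9% NaCl with 0.5% Tween-80 (sonicated solution or suspension). Survival was followed daily until death or 45 days. Median T/C was calculated from survivors per NCI protocols, with ILS = (T/C − 1) × 100.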

P388 [7] = assay: Antitumor activity was determined against the ip implanted P388 leukemia in mice by range in survival days at 300 mg/kg (1 qd treatment schedule) dosage; Range is 39->45; type: functional, Mus musculus; conditions: route intraperitoneal
P388 [8] = assay: Antitumor activity was determined against the ip implanted P388 leukemia in mice by percent median survival rate (treated/control) at 60 mg/kg (1-5qd treatment schedule) dosage; >45.0/11.5; type: functional, Mus musculus; conditions: route intraperitoneal
P388 [9] = assay: Antitumor activity against the ip implanted P388 leukemia in mice expressed as optimal dose (1-5qd treatment schedule) required to produce greatest increase in life span was determined; type: functional, Mus musculus; set-up: unit: mg/kg; method in brief: as §3
P388 [10] = assay: Antitumor activity against ip implanted P388 leukemia in mice expressed as active dose range (1,5,9qd treatment schedule) required to produce increase in life span by >25% was determined; Range is 100-167; type: functional, Mus musculus; method in brief: as §3
P388 [11] = assay: Antitumor activity against ip implanted P388 leukemia in mice expressed as active dose range (1 qd treatment schedule) required to produce increase in life span by >25% was determined; Range is 200-400; type: functional, Mus musculus; method in brief: as §3
P388 [12] = assay: Antitumor activity against the ip implanted P388 leukemia in mice expressed as optimal dose (1,5,9qd treatment schedule) required to produce greatest increase in life span was determined; type: functional, Mus musculus; set-up: unit: mg/kg; method in brief: as §3
P388 [13] = assay: Antitumor activity was determined against the ip implanted P388 leukemia in mice by percent median survival rate (treated/control) at 133 mg/kg (treatment of 1,5,9qd schedule) dosage; >45.0/11.5; type: functional, Mus musculus; conditions: route intraperitoneal
P388 [14] = assay: Antitumor activity was determined against the ip implanted P388 leukemia in mice by 45-day survivors in mice at 60 mg/kg (1-5qd treatment schedule) dosage; type: functional, Mus musculus; conditions: route intraperitoneal; method in brief: as §4
P388 [15] = assay: Antitumor activity was determined against the ip implanted P388 leukemia in mice by percent increase in life span at 60 mg/kg (1-5qd treatment schedule) dosage; type: functional, Mus musculus; conditions: route intraperitoneal; method in brief: as §4
P388 [16] = assay: Antitumor activity was determined against the ip implanted P388 leukemia in mice by 45-day survivors in mice at 300 mg/kg (1 qd treatment schedule) dosage; type: functional, Mus musculus; conditions: route intraperitoneal; method in brief: as §4
P388 [17] = assay: Antitumor activity was determined against the ip implanted P388 leukemia in mice by percent increase in life span at 133 mg/kg (treatment of 1,5,9qd schedule) dosage; type: functional, Mus musculus; conditions: route intraperitoneal; method in brief: as §4
P388 [18] = assay: Antitumor activity was determined against the ip implanted P388 leukemia in mice by change in […] at 133 mg/kg (treatment of 1,5,9qd schedule) dosage; type: functional, Mus musculus; conditions: route intraperitoneal; method in brief: as §2
P388 [19] = assay: Antitumor activity was determined against the ip implanted P388 leukemia in mice by 45-day survivors in mice at 133 mg/kg (treatment of 1,5,9qd schedule) dosage; type: functional, Mus musculus; conditions: route intraperitoneal; method in brief: as §4
P388 [20] = assay: Antitumor activity was determined against the ip implanted P388 leukemia in mice by change in […] at 300 mg/kg (1 qd treatment schedule) dosage; type: functional, Mus musculus; conditions: route intraperitoneal; method in brief: as §2

Compound: CCCCCCCCCCCCCCCCCCOCC(COP(=O)([O-])OCC[N+](C)(C)C)OC.Nc1ccn([C@@H]2O[C@H](CO)[C@@H](O)[C@@H]2O)c(=O)n1 (stereo not given)
- IC50 (HL-60): 0.26 µM
- IC50 (Glioblastoma cell line): 27 µM
- IC50 [1]: 38 µM
- IC50 (NSCLC): 34 µM
- IC50 (CML/BC): 0.25 µM
- IC50 (AMML): 1.35 µM

Compound: CCCCCCCCCCCCCCCC(=O)OCC(COP(=O)(O)OP(=O)(O)OC[C@H]1O[C@@H](n2ccc(N)nc2=O)[C@@H](O)[C@@H]1O)OC(=O)CCCCCCCCCCCCCCC (mixture of isomers)
- Weight change (P388 [2]): -3.27 g mouse-1
- Optimal dose (P388 [3]): 300 mg/kg/day
- Active dose range (P388 [4]): 40 mg/kg/day
- T/C (P388 [5]): >45%
- ILS (P388 [6]): >309
- Range (P388 [7]): 39
- T/C (P388 [8]): >45%
- Optimal dose (P388 [9]): 60 mg
- Active dose range (P388 [10]): 100 mg/kg/day
- Active dose range (P388 [11]): 200 mg/kg/day
- Optimal dose (P388 [12]): 133 mg
- T/C (P388 [13]): >45%
- Survivors (P388 [14]): 6
- ILS (P388 [15]): >291
- Survivors (P388 [16]): 4
- ILS (P388 [17]): >291
- Weight change (P388 [18]): 0.37 g mouse-1
- Survivors (P388 [19]): 6
- Weight change (P388 [20]): -1.7 g mouse-1

Reference: ChEMBL document CHEMBL1123247, “Nucleoside conjugates. 7. Synthesis and antitumor activity of 1-beta-D-arabinofuranosylcytosine conjugates of ether lipids” (J Med Chem, 1986)
